The record followed here is the RNAGym collection of RNA variant scans (doi:10.1126/science.aae0568).

To fix the notation:
B1: tRNA (parent)
chain: GUUCCGUUGGCGUAAUGGUAACGCGUCUCCCUCCUAAGGAGAAGACUGCGGGUUCGAGUCCCGUACGGAACG

Fewer inactive variants are shown than the library holds.

This data set covers variants of B1. As to the kind of experiment: yeast fitness relative to wild type (ratio to wild type); higher = fitter; tRNA-Arg(CCU), competitive growth, 37 C, YPD. In short, it runs like this: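 For this measurement, the tRNA-Arg(CCU) gene was varied by chemical synthesis at a 3% per-site mutation rate across 69 sites, and each variant was placed at the native genomic locus in Saccharomyces cerevisiae. The pooled strains went through a 24-hour competition in YPD at 37°C in six parallel replicates, with amplicons from start and end populations read by 100-nucleotide paired-end sequencing. Darwinian fitness relative to wild type followed from the change in each genotype's frequency. Genotypes needed ≥ 100 starting reads, and estimates < 0.5 were set to 0.5.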
Take G9A A40G: the yeast fitness came to 0.918.

In the case of G9C G25C C66U A70C, the yeast fitness stood at 0.55. The result for G9C C27G C46G A65G reads at most 0.5; that for G9A C61U, 0.949; that for G9A A21G, 1.05. On to G9A A21U, for which the yeast fitness was 0.693. Consider G9A C11U C61A, for which the yeast fitness was found to be 0.56. The same measure for U8G C49U: 0.668. Take G9A C31G: the yeast fitness amounted to 0.819. The result for G9C C55G C66A reads at most 0.5; that for U8G U47A, 0.602; that for U8G G17A C31A C66U, at most 0.5. Turning to G9C A21G A57C, the yeast fitness was at most 0.5. Regarding U8G A15C U28A, the yeast fitness is at most 0.5. In the case of U8G A57C, the yeast fitness was at most 0.5. With G9C A40G A42G A57U C62G C66U, the yeast fitness is 0.565. Take G9A A36U G39A G67A: the yeast fitness is at most 0.5. For the variant G9A U13C U19C C34U, the yeast fitness is 0.549.

On to U8C G9A C22G U32G G51C U64A C66U A69C, for which the yeast fitness was at most 0.5.

In the case of U8G C24G U47C C61G, the yeast fitness was at most 0.5. On to G9C G10C U47A G68C, for which the yeast fitness was at most 0.5. As for G9A C27U G41C, the yeast fitness is 0.618. The same measure for G9A U16C A20C C61U: at most 0.5. The result for G9A G44C C66U reads 0.552; that for G9C C24G C49U A65C, at most 0.5; that for G9A G12C C31A C33G A43C A69U A70C, at most 0.5. G9A C29U U59A: the yeast fitness is 0.561. As for G9A C22U C30G C61U, the yeast fitness is at most 0.5. The result for G9A C11A A20U C61U reads 0.559; that for G9A C29U U59G A65C, at most 0.5; that for U8G G17A C24G, at most 0.5. Consider G9A C27G C34A C46G C55A, for which the yeast fitness worked out at 0.508. With G9A C55G A69C, the yeast fitness stood at 0.611. In the case of G9A U16C A21G A42G, the yeast fitness is at most 0.5. In the case of G9A C24U A40U G68C, the yeast fitness is at most 0.5. Turning to U8G A20U G44C, the yeast fitness came out at 0.558. In the case of G9A C22G U28A C31G C55A G68C, the yeast fitness is at most 0.5. The same measure for G9A A14C C22G U54C C66U: at most 0.5. For G9C A15G U16C C29A U47C, the yeast fitness was found to be 0.69. Take G9A C11A A40U G48C C55U C61G: the yeast fitness is at most 0.5. With G9C A21G A42G, the yeast fitness is at most 0.5. The same measure for G9C C62G: 0.608; for G9C C62A: 0.576; for U8G C30U C31G C66G: at most 0.5. For G9A C22A C33G U35A C55U, the yeast fitness was at most 0.5. With U8C G63C, the yeast fitness came out at 0.778. As for U8G C29G A40U C61U A69C, the yeast fitness stood at 0.648. In the case of U8C G9A U13A A15G A37U, the yeast fitness turned out to be 0.549. As to G9A A14U C29G C34A G63A, the yeast fitness is at most 0.5. In the case of G9A C11U C27U A36G, the yeast fitness is at most 0.5. As to G9A A14C U35C, the yeast fitness is at most 0.5. U8G C49U C55U: the yeast fitness turned out to be 0.549.

In the case of G9A A45U A70U, the yeast fitness was 1.01.

For the variant G9A U26G C30A, the yeast fitness is 0.636. U8G G10C A20G G58A: the yeast fitness is at most 0.5.

In the case of G9C G12C C33U U35A, the yeast fitness was at most 0.5.

For the variant G9A U16A A42C U53C C62A, the yeast fitness is at most 0.5.

Take U8C G9A C22G U32G C49G C55G: the yeast fitness was at most 0.5. In the case of G9A U28C A36G, the yeast fitness is 0.683. Turning to U8C G12C, the yeast fitness was 0.853.

Consider G9A C33U U47C, for which the yeast fitness was at most 0.5. On to U8C G9A A42G G58U, for which the yeast fitness is at most 0.5.

Turning to G9A U19C C22A, the yeast fitness was 0.606.

As to G9C A21G U64A, the yeast fitness is at most 0.5.

Take G9A C22G A36U: the yeast fitness worked out at 0.666. The same measure for G9A G50C: 0.947; for U8G C30A G50C C62U G67U: at most 0.5; for G9A G39A A45G G50A: at most 0.5. The result for G9A U26A reads 0.837; that for U8G C34U A40G C46A, at most 0.5; that for G9A A14G C60U C62U, at most 0.5. For G9A G51A C60U G67A, the yeast fitness is 0.588.

On to G9A A14U C46G C55U A69C, for which the yeast fitness is at most 0.5. On to G9A G10A U28A G39A G48A C61G C66G, for which the yeast fitness was at most 0.5. The result for U8G A21U G68C reads at most 0.5; that for G9A C30A A65C, 0.664. The same measure for U8C G9A G12A C60U: at most 0.5; for G9A G39A A45G G50A G63U A69U: at most 0.5. Consider G9C A43G, for which the yeast fitness was 0.706. Regarding U8G G41A C60G, the yeast fitness is at most 0.5. The same measure for G9A A15U C33G G39A C62A: at most 0.5. The same measure for G9C G10A G12C G25C G52C: at most 0.5.

As to G9C A15C C34G C66A A69C, the yeast fitness is at most 0.5. For G9A C24G A37C A70U, the yeast fitness is at most 0.5. As for G9C C46G, the yeast fitness was found to be 0.735. Regarding U8C U28G A40U, the yeast fitness turned out to be 0.588. As for U8C G17C U26C C34A A45C G48A, the yeast fitness is at most 0.5. Take U8G U54G G56C: the yeast fitness is at most 0.5. With G9A G12C G17A C22G C30U C34G C49U U59G, the yeast fitness was at most 0.5. G9A U54C: the yeast fitness came to 0.841.

As for G9A A40G U64C, the yeast fitness stood at 0.722. With G9A C24G G39C G56C, the yeast fitness was at most 0.5.

With G9C A45C A65C, the yeast fitness was at most 0.5. Regarding U8G G67U, the yeast fitness stood at 0.583. Take U8C U16C A20C C24G C55A: the yeast fitness stood at 0.729. In the case of G9C C24U U26G A42U G52U, the yeast fitness is at most 0.5. Take G9C G39C A45C: the yeast fitness was at most 0.5. G9A A14U A21C: the yeast fitness was 0.577.

Take G9A G25A A43G A65U: the yeast fitness is at most 0.5. As to G9C A40U G41A, the yeast fitness is at most 0.5. The result for G9A A20C reads 0.871. The same measure for G9A C34A G58A: 0.667; for G9C A14U G51A U64G: 0.608; for G9C A15G C49A: 0.601.

As to U8C G39C G68A, the yeast fitness was at most 0.5. The result for U8C G50C reads 0.663.

G9C C11U G18C C31A A57G: the yeast fitness was at most 0.5. For G9C C11A A40C A70U, the yeast fitness is 0.704.

With U8C G10A G51A G58A, the yeast fitness was at most 0.5.

Take U8G A37U G63C: the yeast fitness is at most 0.5. The same measure for G9A C34U C46A C62U: 0.546. The result for G9A G12C A14C reads 0.535. Take G9A G17A C22G A40G G41C: the yeast fitness is at most 0.5. As to U8C G12A A21C, the yeast fitness is at most 0.5.

Regarding G9A C55G G56C, the yeast fitness is at most 0.5. On to U8G A42U A43C, for which the yeast fitness is 0.51. Turning to U8C G41C, the yeast fitness was determined as 0.88. Consider U8C G25C G38C C49U A57U C66A, for which the yeast fitness is at most 0.5. On to G9A C29G G63A, for which the yeast fitness came out at 0.525. For the variant U8G C49G U53C C60A, the yeast fitness was at most 0.5.

In the case of G9C A20U C27G A42C C49U A65C, the yeast fitness is at most 0.5. As for U8C G10C G23C C29G G51A, the yeast fitness was determined as 0.72. For the variant G9C C27U U47C C55U C62G A69U, the yeast fitness was at most 0.5. In the case of U8G G18C A37G A40G, the yeast fitness worked out at 0.546.

With U8C U47A, the yeast fitness is 0.937. As for U8C G17A C46A A65G, the yeast fitness was at most 0.5.

With U8C U16A A21C C24G A37U C55U, the yeast fitness was at most 0.5. Take G9A C24G A40C: the yeast fitness was at most 0.5. G9A C24G C34G: the yeast fitness stood at 0.633. The result for U8C U19C reads 0.978; that for G9C A15U U16C A36U, at most 0.5; that for G9A G25C, 0.931. The same measure for U8G G18A G50C A65U: 0.513. In the case of G9C A14U G48C U64G, the yeast fitness is at most 0.5.

Turning to G9A G12C A65G G67C A69G, the yeast fitness is at most 0.5. As to G9C G17C C27G U35A C49A A69U, the yeast fitness was 0.536. As to G9A A21U A36G A40C A69U, the yeast fitness is at most 0.5. As for G9A G39C A42C C49A, the yeast fitness is at most 0.5. Take G9A A43U: the yeast fitness came to 1.08. As for G9A A43C, the yeast fitness is 1.07. For the variant U8G A14G G25A A36G A42U G68C, the yeast fitness is at most 0.5. On to G9A C31A U47A, for which the yeast fitness is at most 0.5. In the case of G9A A45G G50C A69C, the yeast fitness was at most 0.5. Turning to G9C C29A, the yeast fitness is 0.601. The same measure for U8C U26A A43U A70U: 0.675. For the variant G9A A15C G58C, the yeast fitness turned out to be 0.581.

As to G9A C27G U35A, the yeast fitness was at most 0.5. On to U8C U16A A21G, for which the yeast fitness was at most 0.5. Take U8G G23C: the yeast fitness was at most 0.5. The same measure for G9A C34G G38C: at most 0.5; for U8G U16C A21U C22A U28G: at most 0.5. G9A C31A U47C G67A: the yeast fitness was at most 0.5. The result for G9A G56A A70C reads 1.03; that for G9A C11A G44C, at most 0.5. As for G9C G10C A36U G44A C46G, the yeast fitness turned out to be 0.563. In the case of G9A C27G C31U C46G G51C A70U, the yeast fitness was at most 0.5. Take U8G A20G: the yeast fitness is 0.544. As to G9C A40U A70U, the yeast fitness was at most 0.5.

As for U8C G12A A65G, the yeast fitness came out at 0.615. Take G9A C30G C31G A43G A65G: the yeast fitness was at most 0.5. Take G9C C29U C49A C61U: the yeast fitness was at most 0.5. G9C C24A C34A C46G: the yeast fitness was at most 0.5.

With G9A A65U, the yeast fitness was determined as 0.93. As to G9C C27U U47G G50A, the yeast fitness is at most 0.5. As for G9A C27G C34U, the yeast fitness is at most 0.5.

In the case of G9C A14C U19G A42U, the yeast fitness was at most 0.5. The result for G9A C34U G67A reads at most 0.5.
